Where two headings read alike, the source gives them in different places.
Columns and labels:
Assay in all cases: Growth inhibition assay
Assay type in all cases: cell-based, human
[1] = tested on: 786-O cancer; conditions: for efficacy (maximum growth inhibition observed): 48 h, 1 to 12.5 µmol/L; for EC50: read-out: potency (EC50, concentration needed to induce half maximal efficacy), 48 h
Procedure, shortened: (§1)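 Stock is 0.01 mol/L in DMSO, kept at −20°C under subdued light. Cells get 1–12.5 µmol/L or equal-volume DMSO, in triplicate, for 48 h. Growth index is mean treated OD over mean control OD, plotted against concentration. Maximal inhibition comes by nonlinear regression from plots of 2–3 independent experiments.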

[2] = tested on: HK-2 normal; conditions: 48 h; for efficacy (maximum growth inhibition observed): 1 to 12.5 µmol/L; for EC50: read-out: potency (EC50, concentration needed to induce half maximal efficacy)
Procedure, shortened: as §1

[3] = tested on: Caki-1 cancer; conditions: for efficacy (maximum growth inhibition observed): 1 to 12.5 µmol/L; for EC50: read-out: potency (EC50, concentration needed to induce half maximal efficacy)
Procedure, shortened: as §1

[4] = tested on: RTC91696 normal; conditions: RTC91696 normal, 48 h, single experiments; for efficacy (maximum growth inhibition observed): 1 to 12.5 µmol/L; for EC50: read-out: potency (EC50, concentration needed to induce half maximal efficacy)

EC50 ([3]; Homo sapiens, CAKI-1, 48 h) [µM]	Compound	efficacy (maximum growth inhibition observed) [1]	EC50 [1] [µM]	efficacy (maximum growth inhibition observed) ([2]; HK-2 normal)	EC50 ([2]; HK-2 normal) [µM]	efficacy (maximum growth inhibition observed) ([3]; Caki-1 cancer, 48 h)	EC50 ([3]; Caki-1 cancer, 48 h) [µM]	efficacy (maximum growth inhibition observed) [4]	EC50 [4] [µM]	EC50 ([2]; Homo sapiens) [µM]
–	CC1(C)CC(C)(C)c2cc(NC(=O)Nc3ccc([N+](=O)[O-])cc3)ccc2S1 [SHetC2]	78.53% ± 6.11%	7.48 ± 0.34	52.67% ± 1.84%	4.47 ± 0.49	85.71% ± 4.53%	4.91 ± 0.29	52.31% ± 7.38%	7.67 ± 0.49	–
–	COC(=O)c1ccc(NC(=O)Nc2ccc3c(c2)C(C)(C)CC(C)(C)S3)cc1 [SHetD3]	61.52% ± 1.44%	7.15 ± 0.81	26.37% ± 0.22%	6.91 ± 0.66	56.99% ± 12.12%	7.14 ± 0.22	46.27% ± 0.95%	9.42 ± 0.43	–
–	COC(=O)c1ccc(NC(=S)Nc2ccc3c(c2)C(C)(C)CC(C)(C)S3)cc1 [SHetD4]	44.55% ± 17.56%	5.08 ± 0.71	43.67% ± 0.44%	7.42 ± 0.2	38.67% ± 1.50%	7.56 ± 0.15	37.74% ± 6.61%	5.36 ± 0.6	–
–	COC(=O)c1cccc(NC(=S)Nc2ccc3c(c2)C(C)(C)CC(C)(C)S3)c1 [SHetD5]	41.80% ± 16.91%	5.14 ± 0.7	47.97% ± 1.00%	4.96 ± 0.25	34.10% ± 1.20%	7.22 ± 0.25	–	–	–
4.64 ± 1.14	CC1=C(/C=C/C(C)=C/C=C/C(C)=C/C(=O)O)C(C)(C)CCC1 [t-RA, trans-retinoic acid, reference compound]	0.00% ± 1.43%	–	15.81% ± 0.47%	–	6.46% ± 9.40%	–	–	–	6.28 ± 2.19
